Compounds with a hit are over-represented: about 3.1% of the library has one in this group of screens.
PGC1a acetyl inh – inhibitors of PGC1a acetylation signal, primary screen, cell-based, U2OS, AlphaScreen, inhibitor mode. AlphaScreen anti-acetyl-lysine; with virally co-expressed GCN5 acetyltransferase. AID 651687, 2012. 350,000 tested, 0.17% active. inhibition, % at 15.6 µM;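 active = every replicate shows inhibition of at least 40%; inconclusive = mean inhibition at least 40% but some replicate below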;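 note: 0% = neutral control wells and 100% = positive control wells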
PAX8 reporter – inhibitors of PAX8-driven TPO luciferase reporter, primary screen, RMG-I cells, single concentration | 360,000 tested, 1.2% active | inhibition, % at 12.6 µM | SteadyGlo, 24 h | AID 652154, 2013;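 active = mean replicate inhibition at least 60% with every replicate also reaching 60%; inconclusive = only one of the two criteria is met; inactive = mean below 60% and not all replicates reaching 60%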;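 note: luciferase light reporting Pax8 driven TPO promoter activity; plate controls were median of neutral control wells for no effect and mitoxantrone controls for full effect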
FN deposit inh – inhibitors of fibronectin matrix deposition, primary screen, AH1F cells, Alexa488-fibronectin fluorescence, plate reader | AH1F fibroblasts, overnight | inhibition, % at 12.6 µM | 350,000 tested, 0.086% active | AID 743247, 2014;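 active = mean inhibition across replicates of 30% or more, regardless of how many single replicates reach that level; inconclusive = mean under 30% yet at least half of replicates reach 30%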;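 note: positive control wells lacked labelled fibronectin entirely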
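Schedule: 1 h cell adhesion before compound, then overnight fibronectin incubation; test system: AH1F fibroblast monolayer depositing Alexa488-labelled fibronectin into matrix; quantity: 10000 AH1F cells per well; probe or stimulus: fluorescent fibronectin at 24 nM final; signal: fluorescence, ex 485 nm, em 525 nm; evaluation: percent inhibition as loss of matrix-bound fibronectin fluorescence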
FGF22 binding – binders of human FGF22 protein, primary screen, FGF22 synaptogenesis inhibitor project, biophysical, thermal shift, single point. Fibroblast growth factor 22 (Homo sapiens), Q9HCT0. recombinant FGF22 thermal shift, SYPRO orange fluorescence; percent of sucrose octasulfate shift, DMSO zero. activity (Tm shift, normalised), % at 9.99 µM. 340,000 tested, 1.5% active. AID 651658, 2012;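 active = mean Tm shift, scaled 0 neutral to 100 positive control, at about 1.3% or above, every replicate too, limit read from the data; inconclusive = no clear call, values can overlap the other calls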
Target sequence (Q9HCT0 whole entry, looked up): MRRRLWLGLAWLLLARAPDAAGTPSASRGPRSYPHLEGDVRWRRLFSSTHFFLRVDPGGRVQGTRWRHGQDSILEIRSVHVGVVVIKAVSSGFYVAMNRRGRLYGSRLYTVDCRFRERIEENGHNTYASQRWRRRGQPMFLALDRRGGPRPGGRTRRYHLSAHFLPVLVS
Env fusion inh – inhibitors of HIV-1 Env-driven cell-cell fusion, primary screen, HeLa-JRFL effector, CEM21 target cells, luciferase; inhibition, % at 12.3 µM; 360,000 tested, 1.1% active; AID 651610, 2012;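 active = mean replicate inhibition score of at least 50 and every replicate individually at or above 50; inconclusive = only one of the two criteria met; inactive = mean below 50 and not all replicates reaching 50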;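 note: 0% = plate neutral controls and 100% = maraviroc near 300 nM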
EWS-Fli block – EWS/Fli-driven NR0B1 reporter inhibitors, primary screen, A673 cells, NR0B1 luciferase, luminescence, MLPCN library; viability-normalised; 350,000 tested, 0.67% active; inhibition, % at 12.6 µM;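 active = mean inhibition of at least 50% after viability correction, with every replicate also passing that limit; inconclusive = mean reaches 50% but only one of two replicates passes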;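 note: firefly luciferase signal divided by Alamar Blue viability fluorescence both relative to DMSO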
* hit, by the source's call; ? = inconclusive; . = not tested or not shown; [ ] = dose if it differs, or a comment.

SMILES	PGC1a acetyl inh	PAX8 reporter	FN deposit inh	FGF22 binding	Env fusion inh	EWS-Fli block
CCn1cc(/C=C/c2cc[n+](C)cc2)c2ccccc21	-3	77*	-83	0	40	-16
O=C(Nc1ccccc1)c1ccc(NCCN2C(=O)CCC2=O)c([N+](=O)[O-])c1	1	14	-9	42	6	-5
O=C(Nc1ccccc1)N[C@H]1CC[C@@H](CCNS(=O)(=O)c2cccc(F)c2)O[C@@H]1CO	-14	15	.	0	21[16.7 µM]	7
C[C@@H]1CCCCO[C@@H](CN(C)Cc2ccc(Cl)c(Cl)c2)[C@H](C)CN([C@@H](C)CO)C(=O)c2cc(NC(=O)Nc3ccc(C(F)(F)F)cc3)ccc2O1	-8	91*	.	0	-5[16.7 µM]	-8
CC(C)CN(C(=O)C(c1ccccc1)c1ccccc1)c1c(N)n(CC(C)C)c(=O)[nH]c1=O	.	-2	-4	0	79*	3
Cc1oc(-c2cccc(C(F)(F)F)c2)nc1CN1CCN(c2ccccn2)CC1	20	11	.	43*	1	7
CC1(Cc2ccccc2Cl)C(=O)Nc2c(Cl)cccc21 (centres undefined)	-27	.	0	0	4	-4
C[C@H](CO)N1C[C@H](C)[C@H](CN(C)S(=O)(=O)c2ccccc2)Oc2ccc(NC(=O)Nc3ccc4c(c3)OCO4)cc2CC1=O	-4	.	3	0	75*[16.7 µM]	9
CCC(=O)NC(c1ccc(C)cc1)c1ccc2cccnc2c1O (centres undefined)	14	92*	22	0	-23	32
CC(C)NC(=O)Nc1ccc2c(c1)CC(=O)N([C@H](C)CO)C[C@H](C)[C@@H](CN(C)Cc1ccc(Oc3ccccc3)cc1)O2	-16	21	.	0	.	11
Cc1noc(C)c1S(=O)(=O)Nc1ccc2c(c1)C(=O)N([C@@H](C)CO)C[C@@H](C)[C@@H](CN(C)C(=O)Nc1ccc(C(F)(F)F)cc1)OCCCC[C@H](C)O2	7	39	.	-1	9[16.7 µM]	1
Cc1ccccc1CSCc1nc(N)nc(Nc2ccccc2C)n1	3	-111	-5	0	-18	-43
O=C(COc1ccc(Cl)cc1Cl)NCCCN1CCOCC1	?	.	0	.	-12	.
CCOc1ccc(N(CC(=O)Nc2ccccc2C)S(=O)(=O)c2c(C)noc2C)cc1	-3	29	3	0	-24	58*
COc1ccc(NC(=O)C2(C)Cc3c(-c4ccc(NC(C)=O)cc4)ccnc3O2)cn1 (centres undefined)	24	11	4	0	-14	-5
O=C(C[C@@H]1C[C@@H]2c3cc(NC(=O)Nc4ccccc4)ccc3O[C@@H]2[C@H](CO)O1)NCC1CC1	-7	.	7	0	.	-2
O=C(/C=C/Nc1ccccc1O)c1ccco1	-3	-56	-1	1	-25	-22
O=C(C[C@@H]1C[C@H]2c3cc(NC(=O)Nc4ccc(F)cc4)ccc3O[C@H]2[C@H](CO)O1)NCC1CC1	0	16	-2	-1	95*[16.7 µM]	7
Cc1cccc(N2CCN(Cc3nc(-c4cccc(Cl)c4)oc3C)CC2)n1	.	-3	-2	0	10	-1
COc1ccccc1S(=O)(=O)N[C@H]1CC[C@@H](CC(=O)N2CCN(C)CC2)O[C@@H]1CO	-6	2	0	0	4[16.7 µM]	1
CCS(=O)(=O)Nc1ccc2c(c1)C(=O)N(C)[C@@H]1CC[C@@H](CC(=O)OC)O[C@@H]1CO2	-4	-1	-23	0	.	1
C[C@H]1CN([C@@H](C)CO)C(=O)c2cc(NC(=O)CCCCCC(=O)Nc3ccccc3N)ccc2O[C@H]1CN(C)Cc1ccc(Cl)c(Cl)c1	-4	.	.	0	.	18
COC(=O)C1=CN(c2ccc(OC)cc2)C(N)=C(C#N)C1c1ccccc1F (centres undefined)	.	18	.	0	0	43
CC(C)NC(=O)N(C)C[C@H]1OCCCC[C@H](C)Oc2ccc(NS(=O)(=O)c3ccc(Cl)cc3)cc2C(=O)N([C@H](C)CO)C[C@H]1C	2	-16	-2	0	-51[16.7 µM]	4
COc1ccc(/C=N/NC(=O)c2snnc2C)c(OC)c1OC	3	-2	1	43*	15	42
SMILES	PGC1a acetyl inh	PAX8 reporter	FN deposit inh	FGF22 binding	Env fusion inh	EWS-Fli block
CN(C)/C=C(\C=O)c1ncc(C(F)(F)F)cc1Cl	.	1	7	43*	-11	6
COc1cccc(-c2ccc3c(c2)[C@H]2[C@H](CCN2C(=O)NC2CCCCC2)[C@@H](CO)N3C)c1	13	96*	1	.	37[16.7 µM]	-12
O=C(N[C@@H]1CC[C@H](CCNS(=O)(=O)c2ccc(Cl)cc2)O[C@H]1CO)c1cccc(F)c1	-3	6	.	0	-13[16.7 µM]	3
NC(=S)n1[nH]c(-c2ccc([N+](=O)[O-])cc2)c(N=Nc2cccc(Cl)c2)c1=O	-1	-4	2	0	57*	44
C[C@H]1CN([C@@H](C)CO)C(=O)c2cccc(NS(=O)(=O)c3cccs3)c2O[C@H]1CN(C)S(=O)(=O)c1ccc(F)cc1	13	-7	.	0	-1[16.7 µM]	-1
COCC#Cc1ccc([C@@H]2[C@@H](CO)N3C(=O)CN(C(=O)c4ccncc4)C[C@H]23)cc1	-1	-7	-3	0	.	-1
CCOc1ccc2c(c1)C(C)=CC(C)(C)N2S(=O)(=O)c1ccc(C)cc1	-64	82*	-46	.	-32	24
CO[C@@H]1CN(C)C(=O)c2cc(NC(=O)Nc3ccccc3F)ccc2OC[C@H](C)N(C)C[C@H]1C	11	.	5	0	.	-2
O=C1C2C3C=CC(C3)C2S(=O)(=O)C2C3C=CC(C3)C12 (centres undefined)	0	-11	15	43*	.	1
Cc1nn(C)cc1NC(=O)C[C@H]1CC[C@@H]2[C@@H](COc3ccc(NC(=O)C4CCC4)cc3C(=O)N2C)O1	6	-3	-17	.	60*[16.7 µM]	-2
CC1CN(c2nc3ccccc3nc2SCC(=O)Nc2cccc(C(F)(F)F)c2)CC(C)O1 (centres undefined)	-15	36	12	0	64*	8
O=C(CN1CCN(Cc2ccccc2)CC1)NC(=O)NCc1ccco1	8	.	.	.	.	.
Cc1ccccc1Oc1cc(-n2ncc(Cl)c(Cl)c2=O)ncn1	69*	-20	14	0	-12	42

Assay outcomes as filed in PubChem BioAssay.
